# Source: ChEMBL document CHEMBL3352720, “Novel alkylphospholipid-DTC hybrids as promising agents against endocrine related cancers acting via modulation of Akt-pathway” (Eur J Med Chem, 2014)
# Tests used:
# [1] = tested on: MDA-MB-231; assay: Antiproliferative activity against human MDA-MB-231 cells assessed as inhibition of cell proliferation incubated for 18 hrs followed by MTT addition for 4 hrs by MTT assay; assay type: functional, cell-based
# How it was run: (§1)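 MTT assay. Cells were grown in DMEM with 10% FBS at 37 °C, 5% CO2, 90% relative humidity. 1 × 10⁴ cells per well were seeded and held 24 h, then exposed to compounds diluted in culture medium for 18 h. MTT (5 mg/mL stock) was added for a further 4 h.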
# [2] = tested on: MCF7; assay: Antiproliferative activity against human MCF7 cells assessed as inhibition of cell proliferation incubated for 18 hrs followed by MTT addition for 4 hrs by MTT assay; assay type: functional, cell-based; how it was run: as §1
# [3] = tested on: HEK293; assay: Antiproliferative activity against HEK293 cells assessed as inhibition of cell proliferation incubated for 18 hrs followed by MTT addition for 4 hrs by MTT assay; assay type: cell-based; conditions: Homo sapiens; how it was run: as §1
# [4] = Antiproliferative activity against human PC3 cells assessed as inhibition of cell proliferation incubated for 18 hrs followed by MTT addition for 4 hrs by MTT assay; assay type: functional, cell-based; conditions: PC-3; how it was run: as §1
# [5] = Antiproliferative activity against human DU145 cells assessed as inhibition of cell proliferation incubated for 18 hrs followed by MTT addition for 4 hrs by MTT assay; assay type: functional, cell-based; conditions: DU-145; how it was run: as §1
# [6] = tested on: MCF7; assay: Induction of mitochondrial membrane potential loss in human MCF7 cells assessed as increase in JC1 dye monomer green fluorescence incubated for 24 hrs by JC1 dye based flow cytometry (reference value: 1.78%); assay type: functional
# [7] = tested on: MCF7; assay: Induction of cell cycle arrest in human MCF7 cells assessed as accumulation at G0/G1 phase incubated for 24 hrs by propidium iodide staining based FACS assay (reference value: 53.32%); assay type: functional
# [8] = tested on: MCF7; assay: Induction of cell cycle arrest in human MCF7 cells assessed as accumulation at S phase incubated for 24 hrs by propidium iodide staining based FACS assay (reference value: 45.21%); assay type: functional
# [9] = tested on: MCF7; assay: Induction of cell cycle arrest in human MCF7 cells assessed as accumulation at G2/M phase incubated for 24 hrs by propidium iodide staining based FACS assay (reference value: 1.47%); assay type: functional
# [10] = tested on: MCF7; assay: Induction of cell cycle arrest in human MCF7 cells assessed as accumulation at sub-diploid phase incubated for 24 hrs by propidium iodide staining based FACS assay (reference value: 7.26%); assay type: functional
# [11] = tested on: MCF7; assay: Induction of apoptosis in human MCF7 cells assessed as viable cells level incubated for 24 hrs by annexin-V and propidium iodide staining based flow cytometry (reference value: 89.58%); assay type: functional
# [12] = tested on: MCF7; assay: Induction of apoptosis in human MCF7 cells assessed as early apoptotic cells level incubated for 24 hrs by annexin-V and propidium iodide staining based flow cytometry (reference value: 6.42%); assay type: functional
# [13] = tested on: MCF7; assay: Induction of apoptosis in human MCF7 cells assessed as late apoptotic cells level incubated for 24 hrs by annexin-V and propidium iodide staining based flow cytometry (reference value: 1.85%); assay type: functional
# [14] = tested on: MCF7; assay: Induction of apoptosis in human MCF7 cells assessed as necrotic cells level incubated for 24 hrs by annexin-V and propidium iodide staining based flow cytometry (reference value: 2.15%); assay type: functional
Structure (SMILES),IC50 [1] [µM],IC50 [2] [µM],IC50 [3] [µM],IC50 [4] [µM],IC50 [5] [µM],Activity [6] [%],Activity [7] [%],Activity [8] [%],Activity [9] [%],Activity [10] [%],Activity [11] [%],Activity [12] [%],Activity [13] [%],Activity [14] [%]
CCCOP(=O)(O)OCCSC(=S)N1CCCCC1,68,> 100,> 100,> 100,> 100,,,,,,,,,
CCCCCCCCOP(=O)(O)OCCSC(=S)N1CCN(C)CC1,58.5,46,86,> 100,> 100,,,,,,,,,
CCCCCCCCCCCCCCCCOP(=O)(O)OCCSC(=S)N1CCN(C)CC1,> 100,> 100,> 100,95.2,49.3,,,,,,,,,
CCCCCCCCCCOP(=O)(O)OCCSC(=S)N1CCCCCC1,11.4,43.3,70,32.9,23.9,,,,,,,,,
CCCCCCCCCCOP(=O)(O)OCCSC(=S)N1CCN(C)CC1,29,99.6,> 100,80,82.3,,,,,,,,,
CCCCCCCCCCCCCCCCOP(=O)(O)OCCSC(=S)N1CCCCCC1,> 100,> 100,> 100,32.1,17.6,,,,,,,,,
CCCOP(=O)(O)OCCSC(=S)N1CCN(C)CC1,62,59,39.6,> 100,> 100,,,,,,,,,
CCCCCCCCCCCCCCCCOP(=O)([O-])OCC[N+](C)(C)C [MILTEFOSINE],2.08,34.7,,19.9,25.8,50.05,64.8,33.07,2.14,3.48,43.6,44.84,9.43,2.15
CCCCCCOP(=O)(O)OCCSC(=S)N1CCN(C)CC1,73,58,> 100,> 100,> 100,,,,,,,,,
CCCOP(=O)(O)OCCSC(=S)N1CCCCCC1,38,74,54,> 100,86.1,,,,,,,,,
CCCCCCCCCCCCCCCCOP(=O)(O)OCCSC(=S)N1CCCC1,69,72,> 100,65.7,28.9,,,,,,,,,

# Continued, in another order:
IC50 [1] [µM],IC50 [2] [µM],Structure (SMILES),IC50 [3] [µM],IC50 [4] [µM],IC50 [5] [µM],Activity [6] [%],Activity [7] [%],Activity [8] [%],Activity [9] [%],Activity [10] [%],Activity [11] [%],Activity [12] [%],Activity [13] [%],Activity [14] [%]
54,100,CCCCCCOP(=O)(O)OCCSC(=S)N1CCCC1,> 100,> 100,> 100,,,,,,,,,
67,73,CCCOP(=O)(O)OCCSC(=S)N1CCCC1,> 100,> 100,> 100,,,,,,,,,
67,70,CCCCCCCCCCOP(=O)(O)OCCSC(=S)N1CCCC1,> 100,56.1,46.1,,,,,,,,,
85,62,CCCCCCOP(=O)(O)OCCSC(=S)N1CCCCC1,> 100,> 100,> 100,,,,,,,,,
27,78,CCCCCCCCOP(=O)(O)OCCSC(=S)N1CCCCCC1,> 100,56.8,59.1,,,,,,,,,
11.9,26,CCCCCCCCOP(=O)(O)OCCSC(=S)N1CCCCC1,69,> 100,> 100,,,,,,,,,
69,53,CCCCCCCCOP(=O)(O)OCCSC(=S)N1CCCC1,28.3,> 100,47.1,,,,,,,,,
17.2,55,CCCCCCOP(=O)(O)OCCSC(=S)N1CCCCCC1,70.5,> 100,77.4,,,,,,,,,
